# Test results as given in ChEMBL document CHEMBL3992493, “New approach of delivering cytotoxic drugs towards CAIX expressing cells: A concept of dual-target drugs” (Eur J Med Chem, 2017).
# pIC50, pKi: −log10 of the molar value. Active and inactive are the calls of the source. The rule behind the calls is not given here.
# Tests used:
# [1] = test system: MDCK; experiment: Cytotoxicity against MDCK cells expressing carbonic anhydrase 9 assessed as reduction in cell viability after 2 hrs under hypoxic condition by Alamar blue assay; assay type: functional, cell-based; settings: Canis lupus familiaris
# Procedure, shortened: (§1)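 MDCK cells transfected with human CAIX (CAIX+) or scrambled control vector (CAIX−), in DMEM/10% FBS, seeded and attached overnight. Medium replaced with pre-equilibrated hypoxic DMEM (0.2% O2, 5% CO2) for 24 h. Compounds in DMSO (0.5%) added for 2 h, then washed off. Cells regrown 72 h in normoxia. Viability read by alamarBlue conversion for 2 h under normoxia.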
# [2] = molecular target: Carbonic anhydrase 1 (Homo sapiens, UniProt P00915); experiment: Binding affinity to recombinant human carbonic anhydrase 1 after 15 mins by stopped-flow CO2 hydration assay
# Sequence of Carbonic anhydrase 1 (P00915 whole entry): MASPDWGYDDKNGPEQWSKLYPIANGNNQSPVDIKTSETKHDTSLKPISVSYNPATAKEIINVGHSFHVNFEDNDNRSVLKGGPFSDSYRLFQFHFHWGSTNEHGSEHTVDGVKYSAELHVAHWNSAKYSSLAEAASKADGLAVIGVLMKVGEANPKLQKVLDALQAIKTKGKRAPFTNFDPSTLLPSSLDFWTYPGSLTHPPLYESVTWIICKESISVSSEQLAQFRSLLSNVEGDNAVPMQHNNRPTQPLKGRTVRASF
# [3] = test system: MDCK; experiment: Cytotoxicity against carbonic anhydrase 9 knockdown MDCK cells assessed as reduction in cell viability after 2 hrs under hypoxic condition by Alamar blue assay; assay type: cell-based; settings: Canis lupus familiaris; procedure, shortened: as §1
# [4] = test system: MDCK; experiment: Cytotoxicity against carbonic anhydrase 9 knockdown MDCK cells assessed as reduction in cell viability preincubated for 2 hrs followed by 72 hrs incubation under normoxic condition by Alamar blue assay; assay type: cell-based; settings: Canis lupus familiaris
# [5] = molecular target: Carbonic anhydrase 9 (Homo sapiens, UniProt Q16790); experiment: Binding affinity to recombinant human carbonic anhydrase 9 after 15 mins by stopped-flow CO2 hydration assay
# [6] = molecular target: Carbonic anhydrase 2 (Homo sapiens, UniProt P00918); experiment: Binding affinity to recombinant human carbonic anhydrase 2 after 15 mins by stopped-flow CO2 hydration assay
# [7] = molecular target: Carbonic anhydrase 12 (Homo sapiens, UniProt O43570); experiment: Binding affinity to recombinant human carbonic anhydrase 12 after 15 mins by stopped-flow CO2 hydration assay
# Sequence of Carbonic anhydrase 12 (O43570 whole entry): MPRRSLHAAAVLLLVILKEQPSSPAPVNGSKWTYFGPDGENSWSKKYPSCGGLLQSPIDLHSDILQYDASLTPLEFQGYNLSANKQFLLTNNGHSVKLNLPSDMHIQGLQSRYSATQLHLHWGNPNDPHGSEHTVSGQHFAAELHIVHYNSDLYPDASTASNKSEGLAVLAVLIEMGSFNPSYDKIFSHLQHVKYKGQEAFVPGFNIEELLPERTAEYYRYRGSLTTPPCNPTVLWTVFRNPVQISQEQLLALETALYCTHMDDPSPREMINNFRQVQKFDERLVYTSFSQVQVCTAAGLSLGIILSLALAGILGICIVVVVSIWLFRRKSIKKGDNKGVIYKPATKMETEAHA
# [8] = test system: MDCK; experiment: Cytotoxicity against MDCK cells expressing carbonic anhydrase 9 assessed as reduction in cell viability preincubated for 2 hrs followed by 72 hrs incubation under normoxic condition by Alamar blue assay; assay type: functional, cell-based; settings: Canis lupus familiaris
# Procedure, shortened: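 CAIX-overexpressing or scrambled-vector MDCK cells in DMEM/10% FBS, attached overnight, held 24 h at 21% O2/5% CO2. Drug added (0.5% DMSO vehicle) for 2 h, washed off, then 72 h further normoxic growth. Viability measured by 2 h alamarBlue conversion under normoxia.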
# [9] = test system: HCT-116; experiment: Effect on mitochondrial respiration in human HCT116 cells expressing carbonic anhydrase 9 assessed as reduction in oxygen consumption rate at 0.5 mM […]; assay type: functional, cell-based
# [10] = test system: MDCK; experiment: Cytotoxicity against MDCK cells expressing carbonic anhydrase 9 assessed as reduction in cell viability at 500 nM after 72 hrs under anoxic condition by Alamar blue assay; assay type: functional, cell-based; settings: Canis lupus familiaris
# Procedure, shortened: (§2)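 MDCK CAIX+ or CAIX− cells, 24 h anoxic preincubation (≤0.02% O2, 5% CO2) in pre-equilibrated DMEM. ATR inhibitors (0.5% DMSO) applied for 72 h without irradiation, then washed off, and 72 h normoxic regrowth. Readout by 2 h alamarBlue conversion under normoxia.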
# [11] = test system: MDCK; experiment: Cytotoxicity against carbonic anhydrase 9 knockdown MDCK cells assessed as reduction in cell viability at 500 nM pretreated for 1 hr followed by 4 Gy irradiation under anoxic condition by Alamar blue assay; assay type: cell-based, Canis lupus familiaris; settings: dog, 0.5 µM
# Procedure, shortened: (§3)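 MDCK cells with or without CAIX, pre-exposed 24 h to anoxia (≤0.02% O2, 5% CO2, balance N2) in pre-equilibrated DMEM. ATR inhibitors in 0.5% DMSO added 1 h before 4 Gy X-irradiation. Exposure 72 h total, medium replaced, then 72 h normoxic regrowth. Viability by 2 h alamarBlue in normoxia.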
# [12] = test system: MDCK; experiment: Cytotoxicity against MDCK cells expressing carbonic anhydrase 9 assessed as reduction in cell viability at 500 nM pretreated for 72 hrs followed by 72 hrs incubation under normoxic condition by Alamar blue assay; assay type: functional, cell-based; settings: Canis lupus familiaris
# Procedure, shortened: (§4)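 MDCK cells transfected with human CAIX or scrambled vector, normoxia (21% O2, 5% CO2). ATR inhibitors in 0.5% DMSO for 72 h, medium replaced, cells grown a further 72 h. Viability from 2 h alamarBlue conversion in normoxia.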
# [13] = test system: MDCK; experiment: Cytotoxicity against carbonic anhydrase 9 knockdown MDCK cells assessed as reduction in cell viability at 500 nM pretreated for 72 hrs followed by 72 hrs incubation under normoxic condition by Alamar blue assay; assay type: cell-based, Canis lupus familiaris; settings: dog, 0.5 µM; procedure, shortened: as §4
# [14] = test system: MDCK; experiment: Cytotoxicity against carbonic anhydrase 9 knockdown MDCK cells assessed as reduction in cell viability at 500 nM after 72 hrs under anoxic condition by Alamar blue assay; assay type: cell-based, Canis lupus familiaris; settings: dog, 0.5 µM; procedure, shortened: as §2
# [15] = test system: MDCK; experiment: Cytotoxicity against MDCK cells expressing carbonic anhydrase 9 assessed as reduction in cell viability at 500 nM pretreated for 1 hr followed by 4 Gy irradiation under anoxic condition by Alamar blue assay; assay type: functional, cell-based; settings: Canis lupus familiaris; procedure, shortened: as §3
# [16] = test system: MDCK; experiment: Cytotoxicity against MDCK cells expressing carbonic anhydrase 9 assessed as reduction in cell viability at 500 nM pretreated for 1 hr followed by 2 Gy irradiation under normoxic condition by Alamar blue assay; assay type: functional, cell-based; settings: Canis lupus familiaris
# Procedure, shortened: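 MDCK CAIX+ cells (human CAIX transfected) under normoxia (21% O2, 5% CO2). ATR inhibitors in 0.5% DMSO added 1 h before X-irradiation with 2 Gy. Exposure 72 h total, medium replaced, then 72 h further growth. Viability by 2 h alamarBlue conversion in normoxia.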
# [17] = test system: MDCK; experiment: Cytotoxicity against MDCK cells expressing carbonic anhydrase 9 assessed as reduction in cell viability incubated for 24 hrs measured after 7 days under hypoxic condition by methylene blue staining based clonogenic survival assay; assay type: functional; settings: Canis lupus familiaris
# Procedure, shortened: (§5)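 Clonogenic assay: confluent, high-density MDCK CAIX+/CAIX− cells were exposed to drug for 24 h at 0.2% or 21% O2. Cells were then trypsinized and reseeded in triplicate at known numbers. Colonies grew 7 days and were fixed/stained with 0.4% methylene blue in 70% ethanol. Surviving fraction was normalized to 0.5% DMSO vehicle; three independent biological repeats.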
# [18] = test system: MDCK; experiment: Cytotoxicity against MDCK cells expressing carbonic anhydrase 9 assessed as reduction in cell viability after 72 hrs under hypoxic condition by Alamar blue assay; assay type: functional, cell-based; settings: Canis lupus familiaris
# [19] = test system: MDCK; experiment: Cytotoxicity against carbonic anhydrase 9 knockdown MDCK cells assessed as reduction in cell viability after 72 hrs under hypoxic condition by Alamar blue assay; assay type: cell-based; settings: Canis lupus familiaris
# [20] = test system: MDCK; experiment: Cytotoxicity against carbonic anhydrase 9 knockdown MDCK cells assessed as reduction in cell viability after 72 hrs under normoxic condition by Alamar blue assay; assay type: cell-based; settings: Canis lupus familiaris
# [21] = test system: MDCK; experiment: Cytotoxicity against MDCK cells expressing carbonic anhydrase 9 assessed as reduction in cell viability after 72 hrs under normoxic condition by Alamar blue assay; assay type: functional, cell-based; settings: Canis lupus familiaris
# [22] = test system: MDCK; experiment: Cytotoxicity against carbonic anhydrase 9 knockdown MDCK cells assessed as reduction in cell viability incubated for 24 hrs measured after 7 days under hypoxic condition by methylene blue staining based clonogenic survival assay; design: species or system Canis lupus familiaris; settings: dog; procedure, shortened: as §5
# [23] = test system: MDCK; experiment: Cytotoxicity against MDCK cells expressing carbonic anhydrase 9 assessed as reduction in cell viability incubated for 24 hrs measured after 7 days under normoxic condition by methylene blue staining based clonogenic survival assay; assay type: functional; settings: Canis lupus familiaris; procedure, shortened: as §5
# [24] = test system: MDCK; experiment: Cytotoxicity against carbonic anhydrase 9 knockdown MDCK cells assessed as reduction in cell viability incubated for 24 hrs measured after 7 days under normoxic condition by methylene blue staining based clonogenic survival assay; design: species or system Canis lupus familiaris; settings: dog; procedure, shortened: as §5
Compound,pIC50 [1],pKi [2],pIC50 [3],pIC50 [4],pKi [5],pKi [6],pKi [7],pIC50 [8],other results
NS(=O)(=O)c1ccc(NC(=O)OCCCCc2ccc(N(CCCl)CCCl)cc2)cc1,4.21,5.25,5.10,5.10,5.56,6.26,5.03,4.25,–
NS(=O)(=O)c1ccc(CCNc2n[n+]([O-])c3ccccc3[n+]2[O-])cc1,< 3.52,–,3.52,< 3.52,6.42,–,–,< 3.52,–
O=C(O)CCCc1ccc(N(CCCl)CCCl)cc1 [CHLORAMBUCIL],< 4.00,< 4.30,4.00,4.03,< 4.30,< 4.30,< 4.30,< 4.00,–
N=C(N)NC(=N)NCCc1ccccc1,–,–,–,–,–,–,–,–,Activity [9]: Active
NS(=O)(=O)c1ccc(CCNC(=O)OCCCCc2ccc(N(CCCl)CCCl)cc2)cc1,4.00,5.25,4.09,4.05,5.41,6.30,4.87,4.00,–
Nc1n[n+]([O-])c2ccccc2[n+]1[O-] [TIRAPAZAMINE],4.02,< 4.30,> 4.30,< 3.52,< 4.30,< 4.30,< 4.30,< 3.52,–
CS(=O)(=O)c1ccc(-c2cnc(N)c(C(=O)Nc3ccccc3)n2)cc1,–,< 4.30,–,–,< 4.30,< 4.30,< 4.30,–,Activity [10]: Active; Activity [11]: Non-Toxic; Activity [12]: Active; Activity [13]: Toxic; Activity [14]: Toxic; Activity [15]: Active; Activity [16]: Active
Cn1nnc2c(C(N)=O)ncn2c1=O [TEMOZOLOMIDE],–,< 4.30,–,–,< 4.30,< 4.30,< 4.30,–,Activity [17]: Active; pIC50 [18]: < 3.00; pIC50 [19]: 3.00; pIC50 [20]: 3.11; pIC50 [21]: < 3.00; Activity [22]: Toxic; Activity [23]: Active; Activity [24]: Toxic
NS(=O)(=O)c1ccc(CNC(=O)CCCc2ccc(N(CCCl)CCCl)cc2)cc1,4.04,5.23,4.85,4.74,5.05,6.13,5.13,4.01,–
